Columns and labels:
Trichophyton benhamiae [1] = assay: Antifungal activity against Trichophyton mentagrophytes 445 after 120 hrs; format: functional, Arthroderma benhamiae
Outline: (§1)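 Same modified M27-A microdilution with the mold inoculum of 0.5–5×10⁴ CFU/mL. Medium was RPMI 1640 with L-glutamine, no bicarbonate, and 0.165 M MOPS at pH 7.0. Twofold dilutions from 250 to 0.49. Incubated at 35 °C in a humid atmosphere.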

Mycobacterium kansasii [2] = assay: Antimicrobial activity against Mycobacterium kansasii My 6509/96 after 7 days; format: functional; conditions: 168 h
Outline: (§2)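 Run in Šula semisynthetic liquid medium containing bovine serum. Compounds added as DMSO solutions at final concentrations of […]. Each strain was also inoculated onto Löwenstein–Jensen medium to control inoculum sterility and growth.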

Candida tropicalis [3] = assay: Antifungal activity against Candida tropicalis 156 after 24 hrs; format: functional
Outline: (§3)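 Modified NCCLS M27-A broth microdilution with clinical isolates subcultured on Sabouraud dextrose agar. Suspensions diluted 1:50 in RPMI 1640 to give a final inoculum of 0.5–2.5×10³ CFU/mL for yeasts or 0.5–5×10⁴ CFU/mL for molds. The RPMI had L-glutamine, no bicarbonate, and 0.165 M MOPS to pH 7.0. Twofold dilutions from 250 to 0.49. Plates held at 35 °C, humid, without agitation. MIC is the lowest concentration giving ≥80% inhibition versus drug-free control, read at 24 and 48 h.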

Pichia kudriavzevii [4] = assay: Antifungal activity against Candida krusei E28 after 48 hrs; format: functional; outline: as §3
Pichia kudriavzevii [5] = assay: Antifungal activity against Candida krusei E28 after 24 hrs; format: functional; outline: as §3
Candida albicans [6] = assay: Antifungal activity against Candida albicans ATCC 44859 after 24 hrs; format: functional; conditions: ATCC 44859, 24 h; outline: as §3
Mycobacterium kansasii [7] = assay: Antimicrobial activity against Mycobacterium kansasii My 235/80 after 7 days; format: functional; conditions: 168 h; outline: as §2
Aspergillus fumigatus [8] = assay: Antifungal activity against Aspergillus fumigatus 231 after 48 hrs; format: functional; outline: as §3
Micrococcus luteus = assay: Antibacterial activity against Micrococcus luteus ATCC 10240 after 24 hrs by microbroth dilution method; format: functional; conditions: ATCC 10240, 24 h
Outline: (§4)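 Microbroth dilution per NCCLS guidelines. Bacteria grown overnight at 37 °C in Mueller–Hinton broth. Compound solution serially diluted twofold in MHB, then wells inoculated to a final 5×10⁵ CFU/mL. Incubated 24 h at 37 °C. MIC (µg/mL) read on an automatic plate reader as the lowest dilution allowing no visible growth.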

Trichosporon beigelii [9] = assay: Antifungal activity against Trichosporon beigelii 1188 after 48 hrs; format: functional; outline: as §3
Candida tropicalis [10] = assay: Antifungal activity against Candida tropicalis 156 after 48 hrs; format: functional; outline: as §3
[11] = test system: Mycobacterium tuberculosis; assay: Antimicrobial activity against Mycobacterium tuberculosis My 331/88 after 21 days; format: functional; conditions: 504 h
Staphylococcus aureus [12] = assay: Antibacterial activity against Staphylococcus aureus SG 511 after 24 hrs by micro-broth dilution method; format: functional; conditions: SG 511, 24 h; outline: as §4
Aspergillus fumigatus [13] = assay: Antifungal activity against Aspergillus fumigatus 231 after 24 hrs; format: functional; outline: as §3
Trichophyton benhamiae [14] = assay: Antifungal activity against Trichophyton mentagrophytes 445 after 72 hrs; format: functional, Arthroderma benhamiae; outline: as §1
Mycolicibacterium vaccae = assay: Antimicrobial activity against Mycobacterium vaccae 10670 after 24 hrs by micro-broth dilution method; format: functional; outline: as §4
Staphylococcus aureus [15] = assay: Antibacterial activity against methicillin-resistant Staphylococcus aureus 994/93 after 24 hrs by micro-broth dilution method; format: functional
Outline: (§5)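 Broth microdilution per NCCLS in Mueller–Hinton broth. Overnight cultures grown at 37 °C. Compound serially diluted twofold, then wells inoculated to a final 5×10⁵ CFU/mL. Plates held at 37 °C for 24 h. MIC (µg/mL) read on an automatic plate reader as the lowest dilution with no visible growth.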

HeLa = assay: Cytotoxicity against human HeLa cells after 72 hrs; format: functional
Outline: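 About 10,000 cells per well in RPMI 1640 were preincubated 48 h without compound. The 10 test concentrations were then applied onto the monolayers and incubated 72 h at 37 °C in humidified 5% CO₂. Monolayers fixed with glutaraldehyde, stained with 0.05% methylene blue, and eluted with 0.33 N HCl; optical density measured at 630 nm.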

Nakaseomyces glabratus [16] = assay: Antifungal activity against Candida glabrata 20/I after 48 hrs; format: functional; outline: as §3
[17] = test system: Mycolicibacterium fortuitum; assay: Antimicrobial activity against Mycobacterium fortuitum Borstel after 24 hrs by microbroth dilution method; format: functional; outline: as §4
Staphylococcus aureus [18] = assay: Antibacterial activity against methicillin-resistant Staphylococcus aureus 134/94 after 24 hrs by microbroth dilution method; format: functional; outline: as §5
K562 = assay: Antiproliferative activity against human K562 cells after 72 hrs; format: functional; conditions: K562, 72 h
Outline: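 About 10,000 suspension cells per well in RPMI 1640 with 10% heat-inactivated FBS and penicillin/streptomycin, without HEPES. Exposed to 10 concentrations for 72 h at 37 °C in humidified 5% CO₂. Wells diluted 1:50 in CASYTON and counted electronically, each result the mean of three successive counts. GI50 is where the concentration–response curve crosses 50% of control cell count.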

L929 = assay: Antiproliferative activity against mouse L929 cells after 72 hrs; format: functional; conditions: L929, 72 h
Outline: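 About 10,000 adherent cells per well in RPMI 1640 with 10% heat-inactivated FBS and penicillin/streptomycin, without HEPES. Exposed to 10 concentrations for 72 h at 37 °C in humidified 5% CO₂. Monolayers fixed with glutaraldehyde, stained 15 min with 0.05% methylene blue, and eluted with 0.33 N HCl; OD read at 630 nm. GI50 derived from dose–response curves relative to control.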

Lichtheimia corymbifera [19] = assay: Antifungal activity against Absidia corymbifera 272 after 24 hrs; format: functional; outline: as §3
Candida albicans [20] = assay: Antifungal activity against Candida albicans ATCC 44859 after 48 hrs; format: functional; conditions: ATCC 44859, 48 h; outline: as §3
[21] = test system: Mycobacterium tuberculosis; assay: Antimicrobial activity against Mycobacterium tuberculosis My 331/88 after 14 days; format: functional; conditions: 336 h
Lichtheimia corymbifera [22] = assay: Antifungal activity against Absidia corymbifera 272 after 48 hrs; format: functional; outline: as §3
Mycobacterium kansasii [23] = assay: Antimicrobial activity against Mycobacterium kansasii My 235/80 after 21 days; format: functional; conditions: 504 h; outline: as §2
Mycobacterium kansasii [24] = assay: Antimicrobial activity against Mycobacterium kansasii My 235/80 after 14 days; format: functional; conditions: 336 h; outline: as §2
Nakaseomyces glabratus [25] = assay: Antifungal activity against Candida glabrata 20/I after 24 hrs; format: functional; outline: as §3
Enterococcus faecalis = assay: Antibacterial activity against Enterococcus faecalis 1528 after 24 hrs by micro-broth dilution method; format: functional; outline: as §4
[26] = test system: Mycolicibacterium smegmatis; assay: Antimicrobial activity against Mycobacterium smegmatis SG 987 after 24 hrs by micro-broth dilution method; format: functional; outline: as §4
Mycobacterium avium [27] = assay: Antimicrobial activity against Mycobacterium avium My 330/88 after 14 days; format: functional; conditions: 336 h
Mycolicibacterium aurum = assay: Antimicrobial activity against Mycobacterium aurum SB 66 after 24 hrs by micro-broth dilution method; format: functional; outline: as §4
Mycobacterium kansasii [28] = assay: Antimicrobial activity against Mycobacterium kansasii My 6509/96 after 14 days; format: functional; conditions: 336 h; outline: as §2
Trichosporon beigelii [29] = assay: Antifungal activity against Trichosporon beigelii 1188 after 24 hrs; format: functional; outline: as §3
Mycobacterium avium [30] = assay: Antimicrobial activity against Mycobacterium avium My 330/88 after 21 days; format: functional; conditions: 504 h
Mycobacterium kansasii [31] = assay: Antimicrobial activity against Mycobacterium kansasii My 6509/96 after 21 days; format: functional; conditions: 504 h; outline: as §2

C[C@]12CC[C@@H]3c4ccc(OCCCCCCC[n+]5ccccc5)cc4CC[C@H]3[C@@H]1CCC2=O.[Br-]
MIC (Trichophyton benhamiae [1]): 62.5 µM
MIC (Mycobacterium kansasii [2]): 16 µM
MIC (Candida tropicalis [3]): 15.6 µM
MIC (Pichia kudriavzevii [4]): 31.3 µM
MIC (Pichia kudriavzevii [5]): 15.6 µM
MIC (Candida albicans [6]): 3.9 µM
MIC (Mycobacterium kansasii [7]): 16 µM
MIC (Aspergillus fumigatus [8]): 62.5 µM
MIC (Micrococcus luteus): 0.8 mg/L
MIC (Trichosporon beigelii [9]): 7.8 µM
MIC (Candida tropicalis [10]): 15.6 µM
MIC [11]: 32 µM
MIC (Staphylococcus aureus [12]): 3.12 mg/L
MIC (Aspergillus fumigatus [13]): 3.9 µM
MIC (Trichophyton benhamiae [14]): 31.3 µM
MIC (Mycolicibacterium vaccae): 3.12 mg/L
MIC (Staphylococcus aureus [15]): 6.25 mg/L
CC10 (HeLa): 5.1 mg/L
CC50 (HeLa; Homo sapiens, HeLa, 72 h): 17.5 mg/L
MIC (Nakaseomyces glabratus [16]): 15.6 µM
MIC [17]: 6.25 mg/L
MIC (Staphylococcus aureus [18]): 25 mg/L
GI50 (K562): 5.3 mg/L
GI50 (L929): 16.7 mg/L
MIC (Lichtheimia corymbifera [19]): > 250 µM
MIC (Candida albicans [20]): 3.9 µM
MIC [21]: 16 µM
MIC (Lichtheimia corymbifera [22]): > 250 µM
MIC (Mycobacterium kansasii [23]): 32 µM
MIC (Mycobacterium kansasii [24]): 32 µM
MIC (Nakaseomyces glabratus [25]): 7.8 µM
MIC (Enterococcus faecalis): 12.5 mg/L
MIC [26]: 3.12 mg/L
MIC (Mycobacterium avium [27]): 32 µM
MIC (Mycolicibacterium aurum): 6.25 mg/L
MIC (Mycobacterium kansasii [28]): 32 µM
MIC (Trichosporon beigelii [29]): 3.9 µM
MIC (Mycobacterium avium [30]): 32 µM
MIC (Mycobacterium kansasii [31]): 32 µM
